Test results from the EternaBench riboswitch data.

Tested on: MS2 coat protein
Test: apparent Kd, MS2 coat protein; higher = weaker binding; RNA-MaP array; FMN 200 µM where present
Summary of the method: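 Binding was read on Illumina sequencing-chip clusters where stalled E. coli RNA polymerase had transcribed each design. A titration of SNAP-549-labelled MS2 coat protein began at 0.7 or 1.5 nM and doubled to 3 µM, once without ligand and once with constant ligand, in 100 mM Tris-HCl pH 7.5, 80 mM KCl, 4 mM MgCl2, BSA, DTT, yeast tRNA and Tween-20. The apparent Kd is the median of filtered per-cluster binding-curve fits, based on green signal normalised to red-channel RNA signal and control-cluster median Fmax.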

[1] = designed as: OFF switch for flavin mononucleotide, no ligand
[2] = ligand present: flavin mononucleotide, designed as: OFF switch for flavin mononucleotide
[3] = designed as: ON switch for flavin mononucleotide, no ligand
[4] = ligand present: flavin mononucleotide, designed as: ON switch for flavin mononucleotide

Sequence | apparent Kd [1] [nM] | apparent Kd [2] [nM] | apparent Kd [3] [nM] | apparent Kd [4] [nM]
AAAUAACAUGUAGGAUAUGCAGCAUUAACCAUCGCAGAAGGACAUGAGGAUCACCCAUGUGGCGAUACAAUGCAAUAAGGGAAU | 16.2 | 40.7 |  | 
UUUUAAUAAUAGAAGGAGGACUUCAUGAGGAUCACCCAUGUGUUAGUACUUAGGAUAUGUAAUAACAUGAGGAUCACCCAUGUC |  |  | 44 | 42.4
AAACUCAUUGUCAGGAUAUGUAUUGAAGGAAUCGGACAGAAGGGACAUGAGGAUCACCCAUGUUACUAAGACCC | 25.9 | 74.3 |  | 
UGCAUGCUAGGAUAUACGAAACAUUAGGGUUCUUUGUGUGAACAUGAGGAUCACCCAUGUAGAAGGAGCGUGCU | 151 | 38.5 |  | 
CCCGCGAUGUCAGGAUAUAGUCGGAGGUUCAGACUAGAAGGGACAUGAGGAUCACCCAUGUGCGUGAAAAUUUAAAACCUAGGU | 51.5 | 191 |  | 
CAGGUAGACUGAGGAUAUACAGACCUAGUCUAUCUAGGUCAAUUAACCACAUGAGGAUCACCCAUGUAGAAGGCAGUCUGCCUG | 15.9 | 21.4 |  | 
ACUGCCACAGGAUAUACGAAACUCUUGGGUUCCGCCGUGUGACAUGAGGAUCACCCAUGUAGAAGGGUGGCUUA | 606 | 416 |  | 
UUAUGUUUUGUAGGAUAUCAUUAGUUUUGUAUUUUAAUUGUAAUUUAGAUAUGAGAAGGACAUUUACAUGAGGAUCACCCAUGU | 20.3 | 14.2 |  | 
GAGCGAAAGCUCAAUGUCGAUAGCAGAAGGAUAUGAAAACAUGAAAUAACAUGAGGAUCACCCAUGUAGGAUAUGCUAUCGACU | 7.41 | 14 |  | 
AAACAUGUCCGAGGAUAUCUGGAAAUAUUUCCAAGAGAAGGCGGACAUGAGGAUCACCCAUGUCUCUCCUCAUCAAAUCCAAGU | 9.36 | 73.3 |  | 
AAUAUGAGCUGGUAUAUAAACCUCACAUGAGGAUCACCCAUGUAGGAUAUCAGCACGAUAAGUGCUGAGAAGGACAUCCAGCUC | 15.4 | 17.8 |  | 
GCUCGAUGUGCUGAAAACAUGAGGAUCACCCAUGUAGAUGAUCAGGAUAUUUACGUGCUUUAUGUAGAGAAGGGAUCAUCGAGC |  |  | 64 | 27.7
CGCAUAUAUGUAAGGAUAUCUGCUUCGCAGAGGCAAGAGAAGGUACAUGAGGAUCACCCAUGUAUUUAAGGCGG | 22.6 | 25.6 |  | 
CUUUUGUGAGGAUAUCAGUAGUAUAAAAAUAAAAUUACUACUGAGAAGGCACAUGAGGAUCACCCAUGUUCCUC | 39 | 226 |  | 
UGAAUGUGAGGAUAUGGUGAGUAGUGCCUGAGCGCUGCUCACCAGAAGGCACAUGAGGAUCACCCAUGUACUUG | 66.9 | 215 |  | 
CCAGGCUGUGUGAGGAUAUGCUGGUCCUUGGAUCAGCAGAAGGCACAUGAGGAUCACCCAUGUGAAAAGCUUGG | 17.4 | 57.6 |  | 
UAUAUAUAGUAAGGAUAUGUAUAUAGUUUAUAAACAGAAGGUACUGACAUGAGGAUCACCCAUGUUUUAGUGUGGGCAUGUAGA | 77.9 | 99.5 |  | 
UAGAAGUCAGGAUAUCCAUGGCGGCACUUGCGUGGUGGCGUGGAGAAGGGACAUGAGGAUCACCCAUGUAAAGU | 53.3 | 48.5 |  | 
AUAAUGAGAGGAUAUACAUGAGGAUCACCCAUGUUUUUAUCACGUCGUGCUCCAUUACGUAGAAGGCUCAUUUA | 36.3 | 53.7 |  | 

Sequence | apparent Kd [1] [nM] | apparent Kd [2] [nM] | apparent Kd [3] [nM] | apparent Kd [4] [nM]
UUCCUGUCAGGAUAUGACUAGAUGCACGUUAGUGUGUUUACUUAGAAGGGACAUGAGGAUCACCCAUGUAUUCC | 26.2 | 24.3 |  | 
CCGGCCGCCGUGAGGAUAUGCCCGCGCGCCCGCGGGCAGAAGGCACAUGAGGAUCACCCAUGUCCUGCGGUCCC | 20.1 | 119 |  | 
AAAUUUAACGAAGGAUAUGCUGACAUGAGGAUCACCCAUGUGUGCCUUGUGUUACUGACUCGGAAGCAGAAGGUCGUAUACAUA | 400 | 552 |  | 
UUGGACGUCGUAGGAUAUGUAGAAUAUUCCUACAUGAGGAUCACCCAUGUUGACAUGGAAGAAGGACAGAAGGACGAUGUCCAU |  |  | 6.97 | 5.37
GUCUGGCUAGGAUAUACAGUGUCCACAAGUUAGUUACCCUAACAUGAGGAUCACCCAUGUAGAAGGAGUGAGAA | 72.9 | 308 |  | 
GGCGGUAAUGAGAAGGGUCACAUGAGGAUCACCCAUGUGCUCUUCGCCGUGACAGGAUAUCAUUGCCGUCAGGUUAGAUUUUUG | 7.99 | 25.4 |  | 
GCUUGUGAAGGAUAUACUGGCGGCAUGCGCUCGGCACGCGCACAUGAGGAUCACCCAUGUAGAAGGUCAAACGU | 22.4 | 22.8 |  | 
UAUAUACAUGAGGAUCACCCAUGUAAGGAUAUGCAUUAUUAUUAUUAUUAUUAUUAUAGCAGAAGGUACAAUAU | 32.1 | 31.3 |  | 
AUUUUGUCAGGAUAUGAUUAGUAGGACGAGAGUGCUACUACUUAGAAGGGACAUGAGGAUCACCCAUGUAUUCC | 17.8 | 22.2 |  | 
ACAUGGUAGUAGAAGGGUAUUACUUUAGAAUCAACCAUUAGUUUAUUUUAUACAGGAUAUGCUAACAUGAGGAUCACCCAUGUU | 10.4 | 8.25 |  | 
AAAUAUAAUGAGGAUAUCGUACUGGAUAUAGUGCGAGAAGGCAUUACAUGAGGAUCACCCAUGUUUUGUUGGGA | 30.8 | 89.5 |  | 
ACAAAUGGAGGAUAUACAUGAGGAUCACCCAUGUUUAUCCUACAUAUGUGAUACUCAUGUAGAAGGCCAUAUGA | 12.7 | 12.5 |  | 
UUUUCUCGUGAGAAGGACAUGAGGAUCACCCAUGUAGGAUAUCGUGGGAGACAGGAAUUGAAUCUUCGGAUUCAAUUCCAGUCU |  |  | 107 | 10.1
AGAAACCGAGGAUAUACAUGAGGAUCACCCAUGUCAAGCGGCAUCUACCGAACCUUCUGUAGAAGGCGGAAAAC | 19.9 | 22.9 |  | 
AUAUCCCGAGGAUAUACAUGAGGAUCACCCAUGUCGGGCCUCUGGCCUAAGGCCGAAAGUAGAAGGUGGGUUUC | 177 | 250 |  | 
GACUGCUGAGGAUAUACAUGAGGAUCACCCAUGUGCUUCAGUAUCGAAAGAUACAUUGGUAGAAGGUAGUAGUC | 11.8 | 20.8 |  | 
GUAGCAUUCUGAGGAUAUUCAUAUAAUAAAUAAACAUGAGGAUCACCCAUGUGGCGAAAGCCUUGGGAGAAGGCAGUAUGCUAC |  |  | 660 | 42.1
UGGUACAUCGGAGGAUAUCGUGUGUAAACAUGAGGAUCACCCAUGUCGUACGAGAGUACGUAGAUCGAGAAGGCCGAUGUACCU |  |  | 17.2 | 14.7
UCUGAUUGGUGAGGAUAUACAUAAUUUAUAACUGUAGAAGGCACAAACCUCAAGACAUGAGGAUCACCCAUGUGGUAUUUAGAU | 285 | 475 |  | 

Sequence | apparent Kd [1] [nM] | apparent Kd [2] [nM] | apparent Kd [3] [nM] | apparent Kd [4] [nM]
AAGAGUGCAGGAUAUACUUGGUAGGGUAAGAUGAGUGAGUGACAUGAGGAUCACCCAUGUAGAAGGGCAGAGAG | 121 | 132 |  | 
CUUAGUAUCUAGGAUAUCUAGUACAUAGUAUCUAGAGAAGGAGAUACAUGAGGAUCACCCAUGUUCUGUGAUCU | 272 | 40.4 |  | 
AGAUUGCAUGAGGAUAUCGUAUUAGAUAUAAUGCGAGAAGGCAUGACAUGAGGAUCACCCAUGUAGUGUGGGUU | 55.9 | 40.2 |  | 
AAUUGACACGUAGGAUAUCGAUCUAUAUUAACUCGAGAAGGACGUACAUGAGGAUCACCCAUGUUUAAUGGAGUAGAUAAGUUG | 102 | 289 |  | 
UUGACGGCAGGAUAUACAUGAGGAUCACCCAUGUAAAUUUUUCGUUUAACUUGAAUGUGUAGAAGGGCCAAAAU | 19.4 | 18.8 |  | 
UUGGACGUCGUAGGAUAUGUAGGAUAUUCCUACAUGAGGAUCACCCAUGUUGACAUGGAAGAAGGACUGAAGGACGAUGUCCAU |  |  | 763 | 22.9
UAUAUAUAGUAAGGAUAUGUAAUUAUUCUAUAAACAGAAGGUACUGACAUGAGGAUCACCCAUGUUUUAGUGUGGGCAUGUAGA | 43.4 | 46 |  | 
UUAAAUCAUGUAGGAUAUGCAUGGCGAAGCUACGCAGAAGGACAUGAGGAUCACCCAUGUUAAAGCUUCCGAGUUCGGAGGCAA | 114 | 266 |  | 
UGUCGGAGCAGAGGAUAUACAUGAGGAUCACCCAUGUAAAUGAAAGAUAGCUCGAAACGAGCAAAGUAGAAGGCUGCUCCGACA | 14.9 | 24.7 |  | 
CGCUGCCACGCAGGAUAUGCAUUGGAUUACAAUGCAGAAGGGCGAUUACAUGAGGAUCACCCAUGUGUUGGCAGUGAAGAAGAG |  |  | 1490 | 83.4
AGCGCUACGGAAUCAAGGGCAGGCAGAAGGAGCACAUGAGGAUCACCCAUGUGAUCCAGGGAUGGCUAGGAUAUGCGCGCCACG | 26.4 | 26.5 |  | 
ACAUUCUUUCGAGGAUAUCGGUGAUUAAUUUUACGAGAAGGCGAUUUAAGAUAUAAUAUUUUAGACAUGAGGAUCACCCAUGUA |  |  | 26.1 | 24.1
CAUUCCCGUCGAGGAUAUAUUAUAUGACAACAAACACAUACAUGAGGAUCACCCAUGUCCCAUGUAUAGAAGGCGACCUGCGUC |  |  | 46.6 | 99.3
AUGAGGUUAGGAUAUACAUGAGGAUCACCCAUGUUGAAAGGUUAGGUAGGCGGAGCUGGUAGAAGGAACGGAGC | 39.7 | 31.8 |  | 
UGGUACUUGGGAGGAUAUGGGAAGAUACAUGAGGAUCACCCAUGUUUAAGAAUGCCGAGAGGCAACUAGAAGGCCCUAGUACCU |  |  | 493 | 20
AUAUAAUAUCAGGAUAUGACUAGCCUCGGCUAGUCAGAAGGGAUGACAUGAGGAUCACCCAUGUGAUCAUAUAU | 32.8 | 156 |  | 
UUAUGAUUAAGAGGAUAUAUACAACAUGAGGAUCACCCAUGUACCCAUGUAGUAGAAGGUUUAUUUUUAUAUAAUAAUAUAAUU |  |  | 115 | 64.9
GGGUGAGACGAGAAGGGAUUUUCACAUGAGGAUCACCCAUGUCGAGUAGUCAGGAUAUCGGGCCAUGAUUACCCUAUAGAAGAC |  |  | 298 | 70.5
